Test results reported in ChEMBL document CHEMBL3822450, “Novel c-Met inhibitory olive secoiridoid semisynthetic analogs for the control of invasive breast cancer” (Eur J Med Chem, 2016).

Test system: MDA-MB-231
Assay: cells
Details: Homo sapiens, MDA-MB-231, 24 h

Row | SMILES | IC50 [µM]
1 | COc1cc(/C=C/COC(=O)/C=C/c2ccc(O)c(OC)c2)ccc1O | 19.8
2 | COC(=O)C1=CO[C@@H](C)[C@@H](C=O)[C@@H]1CC(=O)OCCc1ccc(O)cc1 | 13.8
3 | COc1cc(C=C(S)C(=O)OCCc2ccc(O)cc2)ccc1O | 30.4
4 | COc1ccc(CCOC(=O)/C=C/c2cc(OC)c(O)c(OC)c2)cc1OC | 7.8
5 | O=C(/C=C/c1ccc(O)cc1)OCCc1ccc(O)c(O)c1 | 12.7
6 | COc1cc(/C=C/C=N/CCc2ccc(O)cc2)cc(OC)c1O | 4.6
7 | OCCc1ccc(O)cc1 [TYROSOL] | > 50
8 | COc1cc(/C=C/COC(=O)/C=C/c2cc(OC)c(O)c(OC)c2)ccc1O | 18.8
9 | COc1cc(/C=C/C(=O)Oc2ccc(O)cc2C(C)=O)cc(OC)c1O | 8.1
10 | COc1cc(CCC(=O)OCCc2ccc(O)cc2)cc(OC)c1O | > 50
11 | COc1cc(/C=C\C(=O)OCCc2ccc(OC)c(OC)c2)ccc1O | 6.2
12 | COc1cc(/C=C/C(=O)NCCc2ccc(O)cc2)cc(OC)c1O [TRANS-N-SINAPOYLTYRAMINE] | > 50
13 | COc1cc(/C=C/c2nc(-c3ccc(O)cc3)no2)cc(OC)c1O | 16.3
14 | COc1ccc(CCOC(=O)/C=C\c2cc(OC)c(O)c(OC)c2)cc1OC | 8.1
15 | COc1cc(/C=C(\C#N)C(=O)OCCc2ccc(O)cc2)cc(Br)c1O | 40.6
16 | COc1cc(/C=C/C(=O)OCCc2ccc(OC)c(OC)c2)ccc1O | 5.4
17 | COc1cc(/C=C/C(=O)Oc2ccc(O)cc2C(C)=O)ccc1O | 8.3

Test system: not listed separately
Assay: cells
Details: Homo sapiens, MCF-10A, 24 h

Row | SMILES | IC50 [µM]
18 | COc1cc(/C=C/C(=O)OCCc2ccc(N)nc2)ccc1O | 213
19 | COc1cc(/C=C/C(=O)OCCCc2ccc(O)cc2)cc(OC)c1O | 203
20 | COc1ccc(CCOC(=O)/C=C/c2cc(OC)c(O)c(OC)c2)cc1OC | 214
21 | COc1cc(/C=C/C(=O)OCCCc2ccc(O)cc2)ccc1O | 190
22 | COc1cc(/C=C/C(=O)OCCc2ccc(O)c(O)c2)ccc1N | 244
23 | COc1cc(/C=C/C(=O)OCCc2ccc(O)c(N)c2)cc(OC)c1O | 186
24 | COc1cc(/C=C\C(=O)OCCc2ccc(OC)c(OC)c2)ccc1O | 223
25 | COc1cc(/C=C/C(=O)OCCc2ccc(N)nc2)cc(OC)c1O | 210
26 | COc1cc(/C=C/C(=O)OCc2cc(OC)c(O)c(OC)c2)cc(OC)c1O | 172
27 | COc1cc(/C=C/C(=O)OCCc2ccc(OC)c(OC)c2)ccc1O | 274
28 | COc1cc(/C=C/C(=O)OCc2cc(OC)c(O)c(OC)c2)ccc1O | 168

Test system: not listed separately
Assay: Cytotoxicity against human MCF10A cells assessed as inhibition of HGF-induced cell growth up to 80 uM incubated for 24 hrs by MTT assay
Assay type: cell-based
Details: mcf-10a

Row | SMILES | Activity
29 | COc1cc(CCOC(=O)/C=C/c2cc(OC)c(O)c(OC)c2)ccc1O | Non-toxic

Test system: MDA-MB-231
Assay: Antiproliferative activity against human MDA-MB-231 cells expressing c-MET assessed as inhibition of HGF-induced cell growth incubated for 72 hrs by MTT assay
Details: not given

Row | SMILES | growth inhibition (GI)
30 | COc1cc(CCOC(=O)/C=C/c2cc(OC)c(O)c(OC)c2)ccc1O | Dose-dependent effect

Test system: MDA-MB-231
Assay: Effect on total c-MET protein level in human MDA-MB-231 cells at 1 to 10 uM after 72 hrs by Western blot analysis
Details: mda-mb-231, 72 h
Method in brief: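 HGF-stimulated cells treated 72 h with 1, 5 or 10 µM or vehicle; RIPA lysates, BCA-normalised, SDS-PAGE, PVDF, blocked in 2% BSA/TBST; primary antibodies (1:1,000) overnight at 4°C against total c-Met and phospho-c-Met Y1234/1235, HRP secondary, ECL detection; β-tubulin loading control.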

Row | SMILES | Activity
31 | COc1cc(CCOC(=O)/C=C/c2cc(OC)c(O)c(OC)c2)ccc1O | Non-toxic

Test system: MDA-MB-231
Assay: cells
Details: Homo sapiens, MDA-MB-231, 72 h

Row | SMILES | IC50 [µM]
32 | COc1cc(/C=C/COC(=O)/C=C/c2ccc(O)c(OC)c2)ccc1O | 22.3
33 | COC(=O)C1=CO[C@@H](C)[C@@H](C=O)[C@@H]1CC(=O)OCCc1ccc(O)cc1 | 80.4
34 | COc1cc(C=C(S)C(=O)OCCc2ccc(O)cc2)ccc1O | 68.8
35 | COc1ccc(CCOC(=O)/C=C/c2cc(OC)c(O)c(OC)c2)cc1OC | 9.2
36 | O=C(/C=C/c1ccc(O)cc1)OCCc1ccc(O)c(O)c1 | 16
37 | COc1cc(/C=C/C=N/CCc2ccc(O)cc2)cc(OC)c1O | 89.9
38 | OCCc1ccc(O)cc1 [TYROSOL] | > 100
39 | COc1cc(/C=C/COC(=O)/C=C/c2cc(OC)c(O)c(OC)c2)ccc1O | 27.9
40 | COc1cc(/C=C/C(=O)Oc2ccc(O)cc2C(C)=O)cc(OC)c1O | 11.8
41 | COc1cc(CCC(=O)OCCc2ccc(O)cc2)cc(OC)c1O | 91.3
42 | COc1cc(/C=C\C(=O)OCCc2ccc(OC)c(OC)c2)ccc1O | 8.2
43 | COc1cc(/C=C/C(=O)NCCc2ccc(O)cc2)cc(OC)c1O [TRANS-N-SINAPOYLTYRAMINE] | 72.8
44 | COc1cc(/C=C/c2nc(-c3ccc(O)cc3)no2)cc(OC)c1O | 72.3
45 | COc1ccc(CCOC(=O)/C=C\c2cc(OC)c(O)c(OC)c2)cc1OC | 10.1
46 | COc1cc(/C=C(\C#N)C(=O)OCCc2ccc(O)cc2)cc(Br)c1O | 83.2
47 | COc1cc(/C=C/C(=O)OCCc2ccc(OC)c(OC)c2)ccc1O | 7.3
48 | COc1cc(/C=C/C(=O)Oc2ccc(O)cc2C(C)=O)ccc1O | 10.6

Test system: MDA-MB-231
Assay: Antiproliferative activity against human MDA-MB-231 spheroids expressing c-MET assessed as inhibition of HGF-induced spheroid growth measured every 4 hrs for 72 hrs by cell tracker red dye based 3D spheroid disaggregation assay
Assay type: functional
Details: not given
Method in brief: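 CellTracker Red-labelled cells, 1,000/well in ultra-low-attachment round-bottom wells with phenol-red-free DMEM, 10% FBS, 5% Matrigel; single spheroid formed over 24 h, then HGF stimulation with compound or DMSO; imaged every 4 h for 72 h at 37°C; average red-object area gives fold increase in spheroid size; 8 spheroids/group, repeated twice.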

Row | SMILES | growth inhibition (GI)
49 | COc1cc(CCOC(=O)/C=C/c2cc(OC)c(O)c(OC)c2)ccc1O | Dose-dependent effect

Target: Hepatocyte growth factor receptor (Homo sapiens, UniProt P08581)
Assay: Inhibition of recombinant human N-terminal His-tagged cytoplasmic c-MET kinase domain (956 to 1390 residues) phosphorylation expressed in baculovirus expression system using Tyr peptide-6 substrate incubated for 1 hr in presence of ATP by Z-Lyte assay
Details: not given

Row | SMILES | IC50 [µM]
50 | COc1cc(/C=C/COC(=O)/C=C/c2ccc(O)c(OC)c2)ccc1O | > 20
51 | COC(=O)C1=CO[C@@H](C)[C@@H](C=O)[C@@H]1CC(=O)OCCc1ccc(O)cc1 | > 20
52 | COc1cc(C=C(S)C(=O)OCCc2ccc(O)cc2)ccc1O | > 20
53 | COc1ccc(CCOC(=O)/C=C/c2cc(OC)c(O)c(OC)c2)cc1OC | > 20
54 | O=C(/C=C/c1ccc(O)cc1)OCCc1ccc(O)c(O)c1 | > 20
55 | COc1cc(/C=C/C=N/CCc2ccc(O)cc2)cc(OC)c1O | > 20
56 | OCCc1ccc(O)cc1 [TYROSOL] | > 20
57 | COc1cc(/C=C/COC(=O)/C=C/c2cc(OC)c(O)c(OC)c2)ccc1O | > 20
58 | COc1cc(/C=C/C(=O)Oc2ccc(O)cc2C(C)=O)cc(OC)c1O | > 20
59 | COc1cc(CCC(=O)OCCc2ccc(O)cc2)cc(OC)c1O | > 20
60 | COc1cc(/C=C\C(=O)OCCc2ccc(OC)c(OC)c2)ccc1O | > 20
61 | COc1cc(/C=C/C(=O)NCCc2ccc(O)cc2)cc(OC)c1O [TRANS-N-SINAPOYLTYRAMINE] | > 20
62 | COc1cc(/C=C/c2nc(-c3ccc(O)cc3)no2)cc(OC)c1O | > 20
63 | COc1ccc(CCOC(=O)/C=C\c2cc(OC)c(O)c(OC)c2)cc1OC | > 20
64 | COc1cc(/C=C(\C#N)C(=O)OCCc2ccc(O)cc2)cc(Br)c1O | > 20
65 | COc1cc(/C=C/C(=O)OCCc2ccc(OC)c(OC)c2)ccc1O | > 20
66 | COc1cc(/C=C/C(=O)Oc2ccc(O)cc2C(C)=O)ccc1O | > 20

Test system: MDA-MB-468
Assay: cells
Details: Homo sapiens, MDA-MB-468, 72 h

Row | SMILES | IC50 [µM]
67 | COc1cc(/C=C/COC(=O)/C=C/c2ccc(O)c(OC)c2)ccc1O | 25.6
68 | COC(=O)C1=CO[C@@H](C)[C@@H](C=O)[C@@H]1CC(=O)OCCc1ccc(O)cc1 | 93.7
69 | COc1cc(C=C(S)C(=O)OCCc2ccc(O)cc2)ccc1O | 74.5
70 | COc1ccc(CCOC(=O)/C=C/c2cc(OC)c(O)c(OC)c2)cc1OC | 8.6
71 | O=C(/C=C/c1ccc(O)cc1)OCCc1ccc(O)c(O)c1 | 20.3
72 | COc1cc(/C=C/C=N/CCc2ccc(O)cc2)cc(OC)c1O | 91.1
73 | OCCc1ccc(O)cc1 [TYROSOL] | > 100
74 | COc1cc(/C=C/COC(=O)/C=C/c2cc(OC)c(O)c(OC)c2)ccc1O | 31.2
75 | COc1cc(/C=C/C(=O)Oc2ccc(O)cc2C(C)=O)cc(OC)c1O | 15.9
76 | COc1cc(CCC(=O)OCCc2ccc(O)cc2)cc(OC)c1O | 92.2
77 | COc1cc(/C=C\C(=O)OCCc2ccc(OC)c(OC)c2)ccc1O | 9.9
78 | COc1cc(/C=C/C(=O)NCCc2ccc(O)cc2)cc(OC)c1O [TRANS-N-SINAPOYLTYRAMINE] | 80.2
79 | COc1cc(/C=C/c2nc(-c3ccc(O)cc3)no2)cc(OC)c1O | 79.1
80 | COc1ccc(CCOC(=O)/C=C\c2cc(OC)c(O)c(OC)c2)cc1OC | 10.5
81 | COc1cc(/C=C(\C#N)C(=O)OCCc2ccc(O)cc2)cc(Br)c1O | 89.2
82 | COc1cc(/C=C/C(=O)OCCc2ccc(OC)c(OC)c2)ccc1O | 8.9
83 | COc1cc(/C=C/C(=O)Oc2ccc(O)cc2C(C)=O)ccc1O | 14.2

Test system: MDA-MB-468
Assay: Antiproliferative activity against human MDA-MB-468 cells expressing c-MET assessed as inhibition of HGF-induced cell growth incubated for 72 hrs by MTT assay
Details: not given

Row | SMILES | growth inhibition (GI)
84 | COc1cc(CCOC(=O)/C=C/c2cc(OC)c(O)c(OC)c2)ccc1O | Dose-dependent effect
